Measurements: ChEMBL document CHEMBL5653631, “A Potent and Selective ULK1 Inhibitor Suppresses Autophagy and Sensitizes Cancer Cells to Nutrient Stress” (iScience, 2018)
Values belong to the compound of their own block, whether it stands above or below them.

How the values were obtained:
[1] = target: Casein kinase II subunit alpha' (Homo sapiens) (UniProt P19784); assay: Inhibition of human recombinant CK2a2 at 500 nM in presence of ATP by radiometric assay relative to control
[2] = target: T1, Serine/threonine-protein kinase Nek9 (Homo sapiens) (UniProt Q8TD19); assay: Inhibition of human recombinant NEK9 at 500 nM in presence of ATP by radiometric assay relative to control
T1 sequence (whole entry): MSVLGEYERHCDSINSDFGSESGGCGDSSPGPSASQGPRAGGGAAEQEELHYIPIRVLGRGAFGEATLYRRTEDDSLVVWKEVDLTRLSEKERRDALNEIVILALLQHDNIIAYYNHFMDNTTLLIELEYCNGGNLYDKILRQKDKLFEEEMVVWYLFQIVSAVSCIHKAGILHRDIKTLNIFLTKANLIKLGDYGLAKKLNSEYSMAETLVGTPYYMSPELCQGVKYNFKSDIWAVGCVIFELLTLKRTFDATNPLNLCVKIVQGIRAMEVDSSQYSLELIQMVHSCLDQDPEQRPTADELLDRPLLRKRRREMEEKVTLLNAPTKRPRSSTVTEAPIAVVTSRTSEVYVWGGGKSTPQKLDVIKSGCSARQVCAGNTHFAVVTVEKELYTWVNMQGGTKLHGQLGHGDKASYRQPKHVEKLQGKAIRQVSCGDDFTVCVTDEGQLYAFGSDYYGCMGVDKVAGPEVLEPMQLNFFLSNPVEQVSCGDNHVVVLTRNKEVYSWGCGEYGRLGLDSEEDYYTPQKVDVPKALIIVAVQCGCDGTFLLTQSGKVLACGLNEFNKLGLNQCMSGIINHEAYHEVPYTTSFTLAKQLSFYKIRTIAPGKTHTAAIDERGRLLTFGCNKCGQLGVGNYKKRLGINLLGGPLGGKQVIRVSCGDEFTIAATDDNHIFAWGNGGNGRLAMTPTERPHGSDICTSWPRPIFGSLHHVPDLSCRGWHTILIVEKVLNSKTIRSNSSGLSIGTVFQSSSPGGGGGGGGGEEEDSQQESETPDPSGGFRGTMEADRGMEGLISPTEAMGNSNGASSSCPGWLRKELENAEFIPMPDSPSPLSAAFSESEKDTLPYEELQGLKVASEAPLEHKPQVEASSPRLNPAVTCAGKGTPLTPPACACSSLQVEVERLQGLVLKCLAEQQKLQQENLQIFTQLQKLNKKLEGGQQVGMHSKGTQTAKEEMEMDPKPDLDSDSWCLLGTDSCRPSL

[3] = target: Serine/threonine-protein kinase SIK2 (Homo sapiens) (UniProt Q9H0K1); assay: Inhibition of human recombinant QIK at 500 nM related to control ULK1
Serine/threonine-protein kinase SIK2 (Homo sapiens), sequence (Q9H0K1 whole entry, looked up): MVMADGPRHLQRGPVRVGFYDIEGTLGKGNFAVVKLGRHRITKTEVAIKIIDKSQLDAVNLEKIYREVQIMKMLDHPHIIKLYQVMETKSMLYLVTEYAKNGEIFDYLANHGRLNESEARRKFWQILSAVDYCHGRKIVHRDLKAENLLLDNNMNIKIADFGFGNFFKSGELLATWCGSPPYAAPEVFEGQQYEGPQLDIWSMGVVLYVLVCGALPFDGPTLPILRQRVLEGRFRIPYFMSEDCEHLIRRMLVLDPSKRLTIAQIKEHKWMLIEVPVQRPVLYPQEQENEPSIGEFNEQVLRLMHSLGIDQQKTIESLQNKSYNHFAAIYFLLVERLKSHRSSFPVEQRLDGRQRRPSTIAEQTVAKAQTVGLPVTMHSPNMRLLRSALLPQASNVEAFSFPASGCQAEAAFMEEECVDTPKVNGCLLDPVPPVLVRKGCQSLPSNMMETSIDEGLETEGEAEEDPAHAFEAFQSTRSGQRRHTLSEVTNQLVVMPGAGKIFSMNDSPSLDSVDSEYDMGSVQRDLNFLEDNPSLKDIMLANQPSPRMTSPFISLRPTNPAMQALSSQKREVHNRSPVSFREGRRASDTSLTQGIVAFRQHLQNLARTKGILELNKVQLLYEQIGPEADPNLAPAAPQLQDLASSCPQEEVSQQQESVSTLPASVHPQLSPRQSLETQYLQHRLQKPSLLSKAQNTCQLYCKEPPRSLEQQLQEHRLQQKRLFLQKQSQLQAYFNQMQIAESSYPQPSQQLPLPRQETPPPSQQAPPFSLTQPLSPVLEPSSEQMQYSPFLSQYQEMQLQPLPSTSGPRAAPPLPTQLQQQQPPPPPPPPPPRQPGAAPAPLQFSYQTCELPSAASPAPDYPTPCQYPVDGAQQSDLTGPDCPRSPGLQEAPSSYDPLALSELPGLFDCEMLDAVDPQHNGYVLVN

[4] = target: Insulin receptor (Homo sapiens) (UniProt P06213); assay: Inhibition of human recombinant INSR at 500 nM related to control ULK1
Insulin receptor (Homo sapiens), sequence (P06213 28-758 limits assumed): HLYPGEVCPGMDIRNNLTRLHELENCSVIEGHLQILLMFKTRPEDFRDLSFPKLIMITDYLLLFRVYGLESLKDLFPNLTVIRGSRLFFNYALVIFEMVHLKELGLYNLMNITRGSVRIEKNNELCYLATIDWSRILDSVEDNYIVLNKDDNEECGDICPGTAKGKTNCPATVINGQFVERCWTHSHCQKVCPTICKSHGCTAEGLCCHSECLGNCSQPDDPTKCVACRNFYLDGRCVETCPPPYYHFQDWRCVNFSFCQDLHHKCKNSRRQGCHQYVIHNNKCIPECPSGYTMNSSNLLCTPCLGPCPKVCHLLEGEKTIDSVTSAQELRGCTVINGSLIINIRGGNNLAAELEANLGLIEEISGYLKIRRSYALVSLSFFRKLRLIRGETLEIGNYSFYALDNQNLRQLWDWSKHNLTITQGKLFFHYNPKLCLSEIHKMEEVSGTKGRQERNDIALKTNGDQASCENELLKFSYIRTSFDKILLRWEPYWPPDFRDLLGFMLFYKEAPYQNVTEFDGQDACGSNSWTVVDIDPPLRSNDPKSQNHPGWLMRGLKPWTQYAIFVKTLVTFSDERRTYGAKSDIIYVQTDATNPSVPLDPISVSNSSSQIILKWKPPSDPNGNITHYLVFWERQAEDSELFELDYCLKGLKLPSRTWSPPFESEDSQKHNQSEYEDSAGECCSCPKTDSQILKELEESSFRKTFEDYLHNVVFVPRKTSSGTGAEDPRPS
Insulin receptor (Homo sapiens), sequence (P06213 763-1382 limits assumed): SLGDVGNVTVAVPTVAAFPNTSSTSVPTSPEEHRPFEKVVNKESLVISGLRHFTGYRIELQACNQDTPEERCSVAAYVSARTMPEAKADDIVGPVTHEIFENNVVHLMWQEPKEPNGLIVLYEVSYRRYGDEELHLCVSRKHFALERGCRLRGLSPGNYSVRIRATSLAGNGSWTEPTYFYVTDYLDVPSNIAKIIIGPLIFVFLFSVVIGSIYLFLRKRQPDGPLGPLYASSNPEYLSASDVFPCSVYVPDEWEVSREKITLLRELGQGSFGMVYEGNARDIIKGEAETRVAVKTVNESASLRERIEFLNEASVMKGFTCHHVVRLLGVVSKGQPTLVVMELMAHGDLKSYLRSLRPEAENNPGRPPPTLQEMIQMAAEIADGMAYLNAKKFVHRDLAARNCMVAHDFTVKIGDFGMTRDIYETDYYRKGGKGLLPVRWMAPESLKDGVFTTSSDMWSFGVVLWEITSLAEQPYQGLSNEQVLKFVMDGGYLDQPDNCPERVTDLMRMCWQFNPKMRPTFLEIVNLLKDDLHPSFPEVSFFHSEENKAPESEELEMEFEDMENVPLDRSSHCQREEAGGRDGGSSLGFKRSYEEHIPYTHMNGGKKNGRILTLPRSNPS

[5] = target: Eukaryotic translation initiation factor 2-alpha kinase 1 (Homo sapiens) (UniProt Q9BQI3); assay: Inhibition of human recombinant HRI at 40 nM related to control ULK1
Eukaryotic translation initiation factor 2-alpha kinase 1 (Homo sapiens), sequence (Q9BQI3 whole entry): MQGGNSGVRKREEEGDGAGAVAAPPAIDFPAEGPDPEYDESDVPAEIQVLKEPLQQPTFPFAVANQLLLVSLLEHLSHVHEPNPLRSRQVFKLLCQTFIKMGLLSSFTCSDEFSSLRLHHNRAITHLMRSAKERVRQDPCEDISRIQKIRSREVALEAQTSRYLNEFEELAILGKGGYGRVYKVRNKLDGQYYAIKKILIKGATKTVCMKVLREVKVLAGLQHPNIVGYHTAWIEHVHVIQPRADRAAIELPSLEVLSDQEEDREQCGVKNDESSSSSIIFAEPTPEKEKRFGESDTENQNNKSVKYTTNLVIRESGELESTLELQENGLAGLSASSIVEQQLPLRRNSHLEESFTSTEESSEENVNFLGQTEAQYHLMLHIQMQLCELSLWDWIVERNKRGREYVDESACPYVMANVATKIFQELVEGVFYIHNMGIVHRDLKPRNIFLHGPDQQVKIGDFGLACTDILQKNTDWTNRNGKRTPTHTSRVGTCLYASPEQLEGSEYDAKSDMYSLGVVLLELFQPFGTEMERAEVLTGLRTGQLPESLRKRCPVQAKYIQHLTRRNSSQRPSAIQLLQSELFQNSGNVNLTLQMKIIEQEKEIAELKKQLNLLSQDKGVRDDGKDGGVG

[6] = target: Serine/threonine-protein kinase 24 (Homo sapiens) (UniProt Q9Y6E0); assay: Inhibition of human recombinant MST3 at 40 nM in presence of ATP by radiometric assay relative to control
Serine/threonine-protein kinase 24 (Homo sapiens), sequence (Q9Y6E0 whole entry, looked up): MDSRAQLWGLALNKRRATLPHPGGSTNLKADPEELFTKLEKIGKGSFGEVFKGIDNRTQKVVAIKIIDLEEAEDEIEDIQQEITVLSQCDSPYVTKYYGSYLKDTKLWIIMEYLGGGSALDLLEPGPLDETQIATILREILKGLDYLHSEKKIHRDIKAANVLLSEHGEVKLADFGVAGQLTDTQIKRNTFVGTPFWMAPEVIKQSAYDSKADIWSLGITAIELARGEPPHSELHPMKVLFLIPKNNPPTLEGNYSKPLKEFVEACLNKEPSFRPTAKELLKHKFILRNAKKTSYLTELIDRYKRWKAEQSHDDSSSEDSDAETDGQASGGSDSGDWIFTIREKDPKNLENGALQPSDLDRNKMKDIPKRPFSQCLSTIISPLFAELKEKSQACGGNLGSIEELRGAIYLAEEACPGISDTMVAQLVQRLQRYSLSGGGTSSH

[7] = target: Activin receptor type-1-like (Homo sapiens) (UniProt P37023); assay: Inhibition of human recombinant ALK1 at 15 nM related to control ULK1
Activin receptor type-1-like (Homo sapiens), sequence (P37023 whole entry): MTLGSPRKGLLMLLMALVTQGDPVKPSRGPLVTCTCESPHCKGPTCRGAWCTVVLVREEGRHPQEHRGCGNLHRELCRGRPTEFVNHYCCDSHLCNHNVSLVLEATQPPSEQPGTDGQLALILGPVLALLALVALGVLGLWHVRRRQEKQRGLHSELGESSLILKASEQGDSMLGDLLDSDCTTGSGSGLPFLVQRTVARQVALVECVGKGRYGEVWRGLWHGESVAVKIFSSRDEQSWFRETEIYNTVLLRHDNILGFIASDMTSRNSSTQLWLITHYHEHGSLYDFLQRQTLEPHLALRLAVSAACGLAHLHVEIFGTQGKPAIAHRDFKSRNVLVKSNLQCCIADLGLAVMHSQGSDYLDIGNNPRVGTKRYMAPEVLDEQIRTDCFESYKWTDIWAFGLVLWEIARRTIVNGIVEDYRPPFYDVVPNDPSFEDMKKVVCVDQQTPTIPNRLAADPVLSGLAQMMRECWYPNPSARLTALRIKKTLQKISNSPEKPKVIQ
In short: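 Panel of 327 recombinant human kinases, each assayed in vitro by radiometric activity assay in duplicate at a single inhibitor concentration per compound, chosen with reference to its ULK1 inhibition. Activity remaining was expressed as percent of vehicle control, and percent inhibition was calculated as 100 minus percent activity remaining.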

[8] = target: T2, Serine/threonine-protein kinase Sgk3 (Homo sapiens) (UniProt Q96BR1); assay: Inhibition of human recombinant SGK3 at 15 nM related to control ULK1
T2 sequence (whole entry): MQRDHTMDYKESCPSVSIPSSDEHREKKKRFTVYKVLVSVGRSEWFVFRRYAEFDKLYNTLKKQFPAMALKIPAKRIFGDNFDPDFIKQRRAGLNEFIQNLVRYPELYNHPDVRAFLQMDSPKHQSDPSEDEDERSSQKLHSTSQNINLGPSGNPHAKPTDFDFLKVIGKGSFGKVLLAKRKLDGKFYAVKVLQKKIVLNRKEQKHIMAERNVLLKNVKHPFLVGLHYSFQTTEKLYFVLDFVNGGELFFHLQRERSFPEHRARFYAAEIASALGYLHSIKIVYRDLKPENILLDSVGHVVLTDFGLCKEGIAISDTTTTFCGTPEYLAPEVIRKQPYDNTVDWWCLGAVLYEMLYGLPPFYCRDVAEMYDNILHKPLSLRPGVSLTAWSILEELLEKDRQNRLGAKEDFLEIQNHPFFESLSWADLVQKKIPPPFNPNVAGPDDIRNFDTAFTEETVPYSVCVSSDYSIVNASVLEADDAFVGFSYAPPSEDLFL

[9] = target: T3, NUAK family SNF1-like kinase 2 (Homo sapiens) (UniProt Q9H093); assay: Inhibition of human recombinant NuaK2 at 15 nM in presence of ATP by radiometric assay relative to control
T3 sequence (whole entry): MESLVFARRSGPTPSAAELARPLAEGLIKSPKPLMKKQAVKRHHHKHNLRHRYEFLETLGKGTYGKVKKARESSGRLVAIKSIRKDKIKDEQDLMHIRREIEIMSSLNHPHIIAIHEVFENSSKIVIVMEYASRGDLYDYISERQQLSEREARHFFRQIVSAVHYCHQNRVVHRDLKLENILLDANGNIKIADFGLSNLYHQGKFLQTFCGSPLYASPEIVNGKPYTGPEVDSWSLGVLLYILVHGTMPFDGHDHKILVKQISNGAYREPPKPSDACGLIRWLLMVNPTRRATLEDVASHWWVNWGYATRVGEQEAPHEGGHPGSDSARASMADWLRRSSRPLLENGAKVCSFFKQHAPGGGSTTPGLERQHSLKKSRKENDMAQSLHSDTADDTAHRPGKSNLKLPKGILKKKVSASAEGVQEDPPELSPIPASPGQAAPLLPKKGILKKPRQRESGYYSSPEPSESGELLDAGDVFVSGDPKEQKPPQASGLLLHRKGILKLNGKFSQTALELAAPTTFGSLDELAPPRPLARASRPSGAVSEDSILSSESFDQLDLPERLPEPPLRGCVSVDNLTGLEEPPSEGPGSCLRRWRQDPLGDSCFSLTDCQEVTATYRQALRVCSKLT

Casein kinase II subunit alpha' (Homo sapiens), sequence (P19784 whole entry, looked up): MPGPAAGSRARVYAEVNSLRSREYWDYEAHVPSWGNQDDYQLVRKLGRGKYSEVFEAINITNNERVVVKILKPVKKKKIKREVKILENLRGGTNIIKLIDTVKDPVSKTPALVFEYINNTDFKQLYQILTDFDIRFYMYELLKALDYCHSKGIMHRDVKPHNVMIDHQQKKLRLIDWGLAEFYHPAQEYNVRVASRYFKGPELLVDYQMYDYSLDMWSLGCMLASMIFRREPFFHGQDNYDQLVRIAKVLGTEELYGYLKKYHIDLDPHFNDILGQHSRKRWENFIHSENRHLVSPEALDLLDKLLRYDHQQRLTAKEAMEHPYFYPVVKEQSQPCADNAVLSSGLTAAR

- inhibition [1]: 5%
- fold change (FC) [3]: 0
- fold change (FC) [4]: 0
Compound: CNC(=O)c1ccccc1Oc1nc(Nc2cc(OC)c(OC)c(OC)c2)ncc1Br
- inhibition [2]: 0%

- fold change (FC) [5]: 0.01
- inhibition [6]: 20%
Compound: O=C(N[C@@H](C1CC1)C(F)(F)F)c1cc(-c2cnn3cc(-c4ccc(F)cc4)cnc23)cs1

- fold change (FC) [7]: 0.08
- fold change (FC) [8]: 0.05
- inhibition [9]: 18%
Compound: CC(C)[C@H](NC(=O)c1cc(-c2cnn3cc(-c4ccc(OCCN5CCCCC5)cc4)cnc23)cs1)C(F)(F)F
